Experimental data as given in ChEMBL document CHEMBL4138266, “Lysine Analogue of Polymyxin B as a Significant Opportunity for Photodynamic Antimicrobial Chemotherapy” (ACS Med Chem Lett, 2018).
≈ marks a conversion by molar mass, not a printed value.

Assays:
Staphylococcus aureus [1] = assay: Photobactericidal activity against Staphylococcus aureus CIP76.25 irradiated with white light at 4.83 mW/cm2 for 20 hrs; assay type: functional; settings: CIP76.25, light or radiation study
In short: (§1)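 Minimal bactericidal concentration (MBC) was determined in tryptic soy medium with log-phase bacteria at 37 °C. Plates were either kept in the dark or given 20 h of white light at 4.83 mW/cm². MBC was taken as the concentration killing 99.99% of bacteria, i.e. a 4-log reduction versus the untreated control.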

Staphylococcus aureus [2] = assay: Bactericidal activity against Staphylococcus aureus CIP76.25 incubated for 30 mins under dark conditions; assay type: ADME, organism-based; settings: 0.5 h
In short: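 S. aureus exposed to compound in PBS 1X for 30 min at 37 °C, then washed three times with PBS. The light arm was white LED irradiation at 4.83 mW/cm² (7 J/cm² = 24 min) at 37 °C. Survival was expressed as % of initial bacterial density.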

Pseudomonas aeruginosa [3] = assay: Photobactericidal activity against Pseudomonas aeruginosa CIP76110 irradiated with white light at 4.83 mW/cm2 for 20 hrs; assay type: functional; settings: CIP76110, light or radiation study; in short: as §1
Pseudomonas aeruginosa [4] = assay: Bactericidal activity against Pseudomonas aeruginosa CIP76110 incubated for 30 mins under dark conditions; assay type: organism-based; settings: 0.5 h; in short: as §1
Escherichia coli [5] = assay: Photobactericidal activity against Escherichia coli CIP54.8T irradiated with white light at 4.83 mW/cm2 for 20 hrs; assay type: functional; settings: light or radiation study; in short: as §1
Escherichia coli [6] = assay: Bactericidal activity against Escherichia coli CIP54.8T incubated for 30 mins under dark conditions; assay type: organism-based; settings: 0.5 h; in short: as §1

SMILES	MBC (Staphylococcus aureus [1]) [µM]	MBC (Staphylococcus aureus [2]) [µM]	MBC (Pseudomonas aeruginosa [3]) [µM]	MBC (Pseudomonas aeruginosa [4]) [µM]	MBC (Escherichia coli [5]) [µM]	MBC (Escherichia coli [6]) [µM]
CCCCCCCC(=O)N[C@@H](CS)C(=O)N[C@H](C(=O)N[C@@H](CCN)C(=O)N[C@H]1CCNC(=O)[C@H]([C@@H](C)O)NC(=O)[C@H](CCN)NC(=O)[C@H](CCN)NC(=O)[C@H](CC(C)C)NC(=O)[C@@H](Cc2ccccc2)NC(=O)[C@H](CCN)NC1=O)[C@@H](C)O	> 50	> 50	10 (≈ 11.9 µg/mL)	10 (≈ 11.9 µg/mL)	5 (≈ 5.96 µg/mL)	5 (≈ 5.96 µg/mL)
C[n+]1ccc(-c2c3nc(c(-c4cc[n+](C)cc4)c4ccc([nH]4)c(-c4cc[n+](C)cc4)c4nc(c(-c5cc[n+](C)cc5)c5ccc2[nH]5)C=C4)C=C3)cc1	5		20		18	
